From PubChem
Shown are actives, neighbours in structure and some others; about 1.9% of the full set was active somewhere.
MT stabilizer: stabilizes microtubules in HeLa cells; HeLa tubulin immunostaining HCS, 24 h; share of cells brighter than vehicle mean+2SD; % tubulin-high responders, % at 10 µM; 200,000 compounds, 0.83% hits;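 active = plate Z-score above 3 for both tubulin-high and condensed-nucleus cell shares, with cell loss under 80%, at 10 µM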;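 note: anti alpha tubulin signal scored within the nucleus-defined area of each cell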
bCat nuc transl: beta-catenin nuclear translocation modulation; nuclear translocation activity, % at 5 µM; HeLa beta-catenin nuclear translocation, immunofluorescence imaging; 190,000 compounds, 0.3% hits;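 active = nuclear translocation activity above 50% at 5 µM, with a well cell count of 50 or more; inconclusive = wells under 50 cells across six images, flagged as toxic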;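 note: per-cell ratio of nuclear to cytoplasmic median beta-catenin stain intensity; plate controls were DMSO negative control for no effect and GSK-3 inhibitor IX positive control for full effect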
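assay system = human HeLa cells, endogenous beta-catenin | times = compound treatment 24 h, 37°C, 5% CO2 | detection = Anti-beta-catenin immunofluorescence on PFA-fixed, Triton-permeabilized cells, DAPI nuclei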
ROMK primary: modulators of human ROMK potassium channel | Tet-inducible ROMK, thallium flux fluorescence; actives lie on both sides | B-score at 10 µM | AID 1918 | 130,000 compounds, 2% hits | P48048;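 active = signal ratio slope over the read window, or its plate-corrected B-score, at least 3 SD from the plate mean, either direction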;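 note: B-score of the F/F0 ratio slope over 7 to 12 s after thallium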
Target sequence (P48048 whole entry, looked up): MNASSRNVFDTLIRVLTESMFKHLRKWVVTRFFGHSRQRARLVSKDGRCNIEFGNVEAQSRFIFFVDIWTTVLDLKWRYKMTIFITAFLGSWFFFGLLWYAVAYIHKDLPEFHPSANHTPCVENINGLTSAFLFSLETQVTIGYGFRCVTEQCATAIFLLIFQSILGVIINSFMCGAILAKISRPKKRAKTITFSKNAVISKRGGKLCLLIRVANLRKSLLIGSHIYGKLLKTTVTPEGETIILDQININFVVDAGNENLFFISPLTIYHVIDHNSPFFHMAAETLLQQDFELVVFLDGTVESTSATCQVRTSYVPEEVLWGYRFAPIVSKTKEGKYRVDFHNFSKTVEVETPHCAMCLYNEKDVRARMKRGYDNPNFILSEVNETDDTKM
ROMK hit retest: confirmation of human ROMK potassium channel modulators; AID 1917; normalized thallium flux (F/F0 slope) at 10 µM; shares compounds with ROMK primary; 3,000 compounds, 54% hits; ROMK thallium flux, fluorescence ratio; stronger effect = lower value;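 active = Flux at 10 µM at least 3 SD below or above vehicle control mean in one or both replicates; inconclusive = no clear call, values can overlap the other calls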
Numbers without * were called inactive; ? = inconclusive; / = not tested or not shown.

SMILES	MT stabilizer	bCat nuc transl	ROMK primary	ROMK hit retest
Cc1nc(NCc2ccco2)c2c3c(sc2n1)CCC3	4	1	/	/
CCCCOc1ccc(S(=O)(=O)NCc2csc(C)n2)cc1	3	-1	-2.3*	0.067*
N=c1n(CCN2CCCC2)c2ccccc2n1CC(O)c1ccco1 (configuration not stated)	3	-4	/	/
COc1cc(NC(=O)Cc2cccs2)c(C(=O)O)cc1OC	5	0	0.51	/
O=c1c(Cl)c(O)c2cccc3c4ccccc4n1c23	5	5	0.1	0.085
Cc1cc(Cl)c(OCCCNCc2ccccc2)c(Br)c1	2	-1	-5.2*	0.053*
Cc1[nH]nc(SCC(=O)NCc2ccccc2)c1[N+](=O)[O-]	2	-1	-2.3*	0.074
COc1cc2c(cc1OC)-c1c(OC)c(OC)cc3ccnc(c13)C2=O	4	/	-3.4*	0.054*
CC(=O)c1ccc(N(C(=O)CS(=O)CC(=O)Nc2ccc(F)cc2)C(C(=O)NC2CCCCC2)c2cccs2)cc1 (configuration not stated)	3	-4	-3.3*	0.072
O=C(O)CCCCCN1C(=O)/C(=C\c2ccncc2)SC1=S	4	0	-4.1*	0.049*
COc1ccc(N(C(C)=O)c2nc(C)cc(C)c2C#N)c(OC)c1	3	0	0.35	/
Cc1ccc(S(=O)(=O)N2CCCCC2)cc1NS(=O)(=O)c1cccc(C(=O)O)c1	4	0	/	/
Cc1nc2cc(NCc3nc4ccccc4n3Cc3ccccc3)ccc2n1C	2	-2	-5.2*	0.061*
Cn1ncnc1SCc1cn2cccnc2n1	4	0	/	/
CCNC(=O)NC(=O)COC(=O)CCc1nc(=O)c2ccccc2n1C	2	-1	0.61	/
COc1ccc(N(CC(=O)NN=C2CCCC2)S(=O)(=O)c2ccccc2)cc1	1	1	1.8*	0.088
O=S(=O)([N-]c1nc2ccccc2nc1-n1cc[n+](Cc2ccccc2)c1)c1ccc(Cl)cc1	/	0	/	/
CN(C)N1C(N)=C(C#N)C(c2cccs2)C2=C1CC(C)(C)CC2=O (configuration not stated)	4	-2	0.17	/
COC(=O)c1sccc1NC(=S)N1CCCCC1	1	-1	-1	/
COc1cc(S(=O)(=O)Nc2cccnc2)ccc1F	5	20	0.63	/
COc1ccc(S(=O)(=O)N(C)C)cc1NS(=O)(=O)c1ccc(F)c(F)c1F	3	/	-0.6	/
COC1=C(N)C(=O)c2nc(-c3nc(C(=O)O)c(C)c(-c4ccc(OC)c(OC)c4O)c3N)ccc2C1=O	42	/	/	0.057*
COc1ccc(C2C(CC(=O)O)=C(O)C(=O)N2c2ccccc2)cc1 (configuration not stated)	3	-2	0.17	/
N#C/C(=C/c1ccc(N2CCCCCC2)o1)c1cccc(F)c1	2	0	-2.9*	0.057*
COC(=O)Cc1cc(=O)[nH]c(/N=C(\N)Nc2ccc(C)cc2)n1	3	/	/	/
SMILES	MT stabilizer	bCat nuc transl	ROMK primary	ROMK hit retest
Cc1ccc(C)c(OCC(O)CN2CCC(CN3C(=O)c4cccc5cccc(c45)C3=O)CC2)c1 (configuration not stated)	3	/	-4.7*	?
CCc1ccc(/C=N/NC(=O)c2c[nH]c3ccccc23)s1	2	-3	/	/
Brc1ccc2c(c1)CNc1c(ncnc1N1CCOCC1)O2	2	0	/	0.082
CCOC(=O)C1=C(C)NC(=O)NC1/C(C)=C/c1ccccc1 (configuration not stated)	3	2	-0.11	/
Cc1cc(Br)ccc1-n1[nH]c(C)c(C=Nc2cccc3nsnc23)c1=O	4	0	0.031	/
O=C(OCn1nnc2ccccc2c1=O)c1cc2ccccc2o1	/	-2	/	/
CCOC(=O)N1C2C=C(C)[C@@H]2[C@@H]2CC(=O)N21 (some centres not stated)	3	/	1.3	/
COc1ccc(CC(=O)NNc2ncnc3c2cnn3Cc2ccccc2)cc1OC	/	2	/	0.078
COc1ccc(/C=C2\SC(=S)N(CCCC(=O)Nc3ccccn3)C2=O)cc1OC	1	-1	/	/
N#Cc1sc2nc3c(cc2c1N)CCCC3	7	-4	2.8	0.1*
Cc1cccc(NC(=O)CSc2nc(C)c(Cc3ccccc3)c(=O)[nH]2)c1C	3	0	0.48	/
CCN(CC)C(=O)c1ccc(/C=C/c2c[nH]c3ccccc23)[n+](C)c1	3	/	/	/
O=C(CSc1nnc(-c2ccco2)c(-c2ccco2)n1)Nc1ccccc1	3	4	-0.14	/
Cc1oc2cc(O)ccc2c(=O)c1-c1ccccc1	2	-2	0.011	/
Cc1ccc(C2=NN(C(=S)Nc3ccccc3)C(c3ccco3)C2)cc1 (configuration not stated)	2	-2	0.8	/
Cc1ccc(SCCC(=O)OCC(=O)Nc2ccc(S(N)(=O)=O)cc2)cc1	/	0	/	/
CC(=O)c1ccc(-c2ccc(C(=O)N3CCCc4ccccc43)o2)cc1	6	-1	-3.5*	0.057*
C=CCn1cc(C(=O)OCC)c(=O)c2ccc(F)cc21	4	0	-0.25	/
Cc1ccc(SCCC(=O)OCC(=O)NCC2CCCCC2)cc1	4	1	3*	0.077
Cc1nc2ccc(S(=O)(=O)Nc3cc(-c4nc5cccnc5s4)ccc3C)cc2s1	21*	4	0.72	/
CC(C)OC(=O)NC(Nc1ccccc1C(=O)O)(C(F)(F)F)C(F)(F)F	/	-1	/	0.076
Fc1cnc(N2CCOCC2)nc1N1CCOCC1	2	1	0.088	/
OCCC1CN(Cc2ccccc2-c2ccco2)CCN1C1CCCC1 (configuration not stated)	3	1	-4*	0.051*
CCOC(=O)N1CCN(c2ncnc3c2[nH]c2ccc(OC)cc23)CC1	5	9	-1.4	/
O=C1c2cccc3cccc(c23)C(=O)N1CC1CCN(CC(O)COCc2ccc3c(c2)OCO3)CC1 (configuration not stated)	4	/	-2.9	/
SMILES	MT stabilizer	bCat nuc transl	ROMK primary	ROMK hit retest
CC(C)c1nc2oc3c(N(C)CCO)ncnc3c2c2c1CCC2	/	-1	0.014	/
CC(C)NS(=O)(=O)c1ccc(CCC(=O)NCc2ccncc2)cc1	3	0	/	/
Fc1ccc(-c2cn3cc(C(F)(F)F)cc(Cl)c3n2)cc1	2	5	/	/
Cc1ccc(N/C(N)=N/c2nc(CSc3nnc(C)s3)cc(=O)[nH]2)c(C)c1	12*	20	6.3*	0.086
CC1(C)CC(=O)C(C2C3=C(CC(C)(C)CC3=O)OC3=C2C(=O)CC(C)(C)C3)=C(O)C1	/	-2	1	/
CC1CCN(S(=O)(=O)c2cccc(C(=O)N(Cc3ccccc3)c3ccccn3)c2)CC1	4	1	-4*	0.062*
Cc1cc(C)c2[nH]c(=O)c(CN(Cc3ccc4c(c3)OCO4)Cc3nnnn3C3CCCC3)cc2c1	8	-1	-3.2*	?
C/C=C/C(=O)Nc1cccc(C2=NOC3(C2)C[C@@H](C(N)=O)N(C(=O)/C(C)=C/C)C3)c1 (some centres not stated)	/	-2	/	/
Cc1ccccc1Cn1c(=O)n(CC2CCC(C(=O)NCCc3ccccc3)CC2)c(=O)c2ccccc21 (configuration not stated)	2	2	/	/
